HSF-1 act: increases HSF-1 driven luciferase reporter signal; NIH3T3-HGL HSF-1 luciferase reporter, MG132, 8 h; 100% = twice DMSO control signal; activation, % at 9 µM; 300,000 tested, 1.7% active; AID 504408;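 active = mean replicate activation of at least 50% with a set share of replicates each reaching 50%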
Jurkat NFkB inh: lowers PMA/ionomycin-induced NF-kB signal in Jurkat cells. PMA/ionomycin-induced NF-kB luciferase reporter, luminescence. inhibition, % at 4 µM. 330,000 tested, 0.53% active. AID 435003; in the data active = inhibition above about 50%
697 NFkB inh: lowers PMA/ionomycin-induced NF-kB signal in 697 B cells. inhibition, % at 4 µM. 330,000 tested, 0.33% active. 697 B-cell NF-kB luciferase reporter, 16 h. AID 435022; in the data active = inhibition above about 35%
GPR7 antag: blocks human GPR7 receptor signaling; P48145; inhibition, % at 4.4 µM; GPR7-expressing cells, fluorescence antagonist assay; 290,000 tested, 1.1% active; in the data active = inhibition above about 16%, passing the limit was not always enough;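 note: cells stimulated with the agonist NPW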
Target sequence (P48145 whole entry, looked up): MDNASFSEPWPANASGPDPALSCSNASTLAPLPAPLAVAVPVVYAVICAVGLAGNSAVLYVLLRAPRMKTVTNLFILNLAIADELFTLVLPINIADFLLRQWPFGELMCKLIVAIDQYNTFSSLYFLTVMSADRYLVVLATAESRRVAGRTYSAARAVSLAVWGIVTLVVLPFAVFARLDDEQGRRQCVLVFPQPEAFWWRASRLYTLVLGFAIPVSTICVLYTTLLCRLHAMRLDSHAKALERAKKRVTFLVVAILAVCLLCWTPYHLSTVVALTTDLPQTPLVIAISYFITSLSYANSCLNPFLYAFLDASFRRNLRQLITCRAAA
HSF1 inh: HSF1 inhibition. NIH3T3-HGL HSE-luciferase, MG132-induced, luminescence 8 h; active compounds read low. 300,000 tested, 0.77% active. activity change, negative = inhibition, % at 7.5 µM (by protocol);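 active = more than half of replicate wells show activity change below -50%, luminescence cut by over half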;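 note: luciferase reports HSF-1 transcriptional activity via heat shock element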
T cruzi inh: T. cruzi replication inhibition; inhibition, % (concentration not given with the values); 300,000 tested, 1.4% active; T. cruzi beta-gal in NIH3T3, luminescence, 90 h;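 active = mean inhibition across valid replicates above about 55%, limit read from the data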;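 note: signal also drops with host cell toxicity which is not excluded here; higher percent means less beta-gal luminescence so fewer parasites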
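Assay system: NIH/3T3 fibroblasts plus reporter T. cruzi. Amount: NIH/3T3 cells, 5,000 per well. Buffer or medium: DMEM, 2% fetal bovine serum. Doses: compound pinned at 50 nL/well, DMSO. Schedule: ≥90 h infection period, 3 h prior cell attachment. Signal: luminescent β-galactosidase signal after 60 min lysis. Read-out: parasite load inhibition, %.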
Each line names hits and unclear results; the compound was inactive in the other large screens. Rows were chosen to be rich in hits. Some 4.8% of all compounds tested hit in one or more screens of this group.

CCOc1ccc2nc(SCC(=O)Nc3ccc4c(c3)OCCO4)[nH]c2c1	none
BrC(=C\c1ccccc1)/C=N/Nc1nc(N2CCOCC2)nc(N2CCOCC2)n1	none
COc1ccc(N(CC(=O)Nc2ccc(C(C)C)cc2)S(=O)(=O)c2c(C)noc2C)cc1	none
C[C@H](NC(=O)c1ccc(Cl)cc1)C(=O)NCCc1ccc(S(N)(=O)=O)cc1	none
CCOC(=O)c1cc(CC)sc1/N=C/C1=C(O)CCCC1=O	HSF1 inh -54.1
Cc1cc(N2CCN(C)CC2)nc2ccc(NC(=S)N3CCN(c4ccc(Cl)cc4)CC3)cc12	T cruzi inh 61
COC(=O)c1ccc(C(=O)OC)c(-n2c(=O)c3ccccc3c3ccccc3c2=O)c1	HSF-1 act 78
COC(=O)Nc1ccc(SCC(=O)c2ccc(Cl)cc2)cc1	HSF-1 act 107
O=C(NCCc1c[nH]c2ccccc12)C1CCC(Cn2c(=S)[nH]c3ccccc3c2=O)CC1 (stereo not given)	T cruzi inh 74.6
CN1Cc2c(N3CCOCC3)nc3sc(C#N)c(N)c3c2CC1(C)C	none
CC(=O)C1=C(O)C(=O)N(c2ccc(Br)cn2)C1c1ccc(F)cc1 (stereo not given)	none
O=C(Nc1ccc2c(c1)OCCO2)c1ccc(Br)cc1	none
CC1CCN(CCCNC(=O)c2ccc3c(=O)n(Cc4ccc(Cl)cc4)c(=S)[nH]c3c2)CC1	HSF-1 act 79
COCCn1c(SCC(=O)NCCc2ccccc2)nnc1-c1ccco1	HSF-1 act 54.9
COc1ccc(-c2cc3nc(C)c(CCC(=O)NCc4ccco4)c(C)n3n2)c(OC)c1	none
CCOc1cc(N2CCOCC2)c(OCC)cc1NC(=O)c1cc(-c2ccco2)nc2ccccc12	HSF1 inh -77.0
O=C(Nn1c(-c2ccncc2)nc2ccccc2c1=O)c1ccc(Br)cc1	T cruzi inh 67.1
CCc1ccc2c(c1)Sc1ccccc1CC2N1CCN(C)CC1 (stereo not given)	none (no result: GPR7 antag)
COc1ccc(C(=O)Nn2c(SCC(=O)NCc3ccccc3)nc3ccccc3c2=O)cc1	HSF1 inh -60.7
Cc1occc1C(=O)N1CCN(S(=O)(=O)c2ccccc2)CC1	none
CC(=O)NC(c1ccco1)c1ccc2cccnc2c1O (stereo not given)	none
CC(C)C[C@@H]1NC(=O)[C@H](CO)NC(=O)c2cc([N+](=O)[O-])cc(I)c2OCC[C@@H](C(N)=O)NC1=O	none (no result: HSF-1 act, HSF1 inh, T cruzi inh)
O=c1c2sc(-c3ccccc3)cc2nc2n1CCC2	none
CN(C)c1ccc(/C=C/c2ccc3ccccc3n2)cc1	HSF1 inh -85 (no result: Jurkat NFkB inh, 697 NFkB inh)
CCc1cccc(NC(=O)C2CCCN(S(=O)(=O)c3cccs3)C2)c1 (stereo not given)	HSF1 inh -73
Cc1cc(NC(=O)CN(C)S(=O)(=O)c2ccc(-c3ccc(=O)[nH]n3)s2)ccc1Br	none
Cc1ccc(N2CCN(S(=O)(=O)c3ccc4oc(=O)ccc4c3)CC2)c(C)c1	none
CC(=O)N1N=C(c2ccco2)CC1c1cccs1 (stereo not given)	none
CN(C)CCN1C(=O)c2oc3ccccc3c(=O)c2C1c1ccc(F)cc1 (stereo not given)	none
CC(=O)N(C)c1ccc(OCC(O)Cn2c3ccc(Cl)cc3c3cc(Cl)ccc32)cc1 (stereo not given)	HSF-1 act 59
COc1ccccc1NC(=O)c1ccc2nc(C)c(C)nc2c1	none
CC(C)CN(C(=O)c1ccc([N+](=O)[O-])s1)c1c(N)n(Cc2ccccc2)c(=O)[nH]c1=O	T cruzi inh 63.5 (no result: GPR7 antag)
O=C1CCC[C@@H]2Cc3[nH]c4c(Cl)ccc(Cl)c4c3[C@@H]3CCN1[C@H]23	T cruzi inh 64
CCN(CC)S(=O)(=O)c1ccc2oc(SCC(=O)Nc3cc(C)on3)nc2c1	T cruzi inh 60.4 (no result: GPR7 antag)
Cc1ccc(CSCCNC(=O)c2ccccc2)cc1	none
O=C(NCc1nc(-c2ccc(Cl)cc2)no1)c1ccco1	HSF-1 act 55.8
COc1ccc(-c2oc3ccc(N4CCOCC4)cc3c2C#CC2(O)CCCCC2)cc1	none (no result: GPR7 antag)
COC(=O)C1=C(C)N(Cc2ccccc2)C(=NCc2ccccc2)N[C@H]1c1ccccc1	none (no result: HSF-1 act, GPR7 antag, HSF1 inh, T cruzi inh)
CCC(=O)N1C(C(=O)N2CCCC2)CSC1c1ccc(OC)cc1 (stereo not given)	HSF1 inh -88.2
CC(=O)c1ccc(/C=C/c2nc3ccccc3n2C)o1	HSF-1 act 66.2
O=C(c1ccccc1N(Cc1ccccc1)S(=O)(=O)c1ccccc1)N1CCOCC1	none
Cc1cccc(/C(N)=N/OC(=O)c2ccoc2C)c1	HSF-1 act 85
O=C(Cn1c2[n+](c3ccc(C(F)(F)F)cc31)CCCCC2)c1ccc2c(c1)OCCO2	T cruzi inh 67.7
c1cncc(-c2nnc(SCc3nc4ccccc4[nH]3)o2)c1	HSF1 inh -68

Source: PubChem (several laboratories)
